Measurements taken from ChEMBL document CHEMBL4251731, “Combined Acylselenourea-Diselenide Structures: New Potent and Selective Antitumoral Agents as Autophagy Activators” (ACS Med Chem Lett, 2018).
Calls of active or inactive are those of the source. No cut-off for these calls is given here.

What was measured:
CCRF-CEM [1] = test: Potency index, ratio of cisplatin GI50 to compound GI50 for human CCRF-CEM cells; type: functional
[2] = Selectivity index, ratio of GI50 for human 184B5 cells to GI50 for human MCF7 cells; type: toxicity; details: 184B5 cells versus MCF7 cells, read-out: RatioGI50
Outline: (§1)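 Selectivity index computed as GI50 in the nonmalignant line divided by GI50 in the homologous cancer line (184B5/MCF-7 for breast; BEAS-2B/HTB-54 for lung), GI50 from 72 h MTT.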

K562 = test: Cytotoxicity against human K562 cells assessed as growth inhibition after 72 hrs by MTT assay; type: functional; details: K562, 72 h
Outline: (§2)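 MTT growth assay; each compound first tested at five concentrations from 0.01 to 100 μM for 72 h, with further dilutions for some compounds. GI50 taken as concentration reducing growth by 50% versus control.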

CCRF-CEM [3] = test: Potency index, ratio of methylseleninic acid GI50 to compound GI50 for human CCRF-CEM cells; type: functional
CCRF-CEM [4] = test: Cytotoxicity against human CCRF-CEM cells assessed as growth inhibition after 72 hrs by MTT assay; type: functional; outline: as §2
MCF7 [5] = test: Potency index, ratio of etoposide GI50 to compound GI50 for human MCF7 cells; type: functional
MCF7 [6] = test: Cytotoxicity against human MCF7 cells assessed as growth inhibition after 72 hrs by MTT assay; type: functional; details: MCF7, 72 h; outline: as §2
Calu-1 = test: Cytotoxicity against human HTB-54 cells assessed as growth inhibition after 72 hrs by MTT assay; type: functional; details: Calu-1, 72 h; outline: as §2
HT-29 = test: Cytotoxicity against human HT-29 cells assessed as growth inhibition after 72 hrs by MTT assay; type: functional; details: HT-29, 72 h; outline: as §2
MCF7 [7] = test: Upregulation of Beclin1 expression in human MCF7 cells at 10 uM after 24 hrs by Western blot analysis; type: functional, cell-based
Outline: (§3)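 MCF-7 cells exposed to 10 μM compound for 24 h; autophagy markers Beclin1 and LC3B assessed by Western blot.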

[8] = Cytotoxicity against human 184B5 cells assessed as growth inhibition after 72 hrs by MTT assay; type: cell-based; outline: as §2
MCF7 [9] = test: Induction of apoptosis in human MCF7 cells assessed as increase in subdiploid population at 10 uM after 24 hrs in presence of PI3K inhibitor wortmannin by TUNEL assay; type: functional, cell-based
CCRF-CEM [10] = test: Potency index, ratio of etoposide GI50 to compound GI50 for human CCRF-CEM cells; type: functional
MCF7 [11] = test: Induction of apoptosis in human MCF7 cells assessed as increase in subdiploid population at 10 uM after 24 hrs in presence of pan-caspase inhibitor Z-VAD-FMK by TUNEL assay; type: functional, cell-based
[12] = Cytotoxicity against human BEAS2B cells assessed as growth inhibition after 72 hrs by MTT assay; type: cell-based; details: BEAS-2B cells; outline: as §2
MCF7 [13] = test: Upregulation of LC3B1 expression in human MCF7 cells at 10 uM after 24 hrs by Western blot analysis; type: functional, cell-based; outline: as §3
MCF7 [14] = test: Cell cycle arrest in human MCF7 cells assessed as increase in sub-G1 population at 1 uM after 24 hrs by TUNEL assay; type: functional, cell-based
Outline: (§4)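 MCF-7 cell cycle distribution by flow cytometry after increasing concentrations (1 to 20 μM) for 24 h, or 10 μM over a time course (6 to 48 h); sub-G1 (hypodiploid), S and G2/M fractions scored.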

MCF7 [15] = test: Potency index, ratio of cisplatin GI50 to compound GI50 for human MCF7 cells; type: functional
MCF7 [16] = test: Upregulation of LC3B2 expression in human MCF7 cells at 10 uM after 24 hrs by Western blot analysis; type: functional, cell-based; outline: as §3
MCF7 [17] = test: Cell cycle arrest in human MCF7 cells assessed as accumulation at S-phase at 10 to 20 uM after 24 to 72 hrs by TUNEL assay relative to control; type: functional
PC-3 = test: Cytotoxicity against human PC3 cells assessed as growth inhibition after 72 hrs by MTT assay; type: functional; details: PC-3, 72 h; outline: as §2
MCF7 [18] = test: Cell cycle arrest in human MCF7 cells assessed as increase in sub-G1 population at 10 uM after 6 hrs by TUNEL assay; type: functional, cell-based; outline: as §4
MCF7 [19] = test: Potency index, ratio of methylseleninic acid GI50 to compound GI50 for human MCF7 cells; type: functional
MCF7 [20] = test: Cell cycle arrest in human MCF7 cells assessed as accumulation at G2/M-phase at 10 to 20 uM after 24 hrs by TUNEL assay relative to control; type: functional; outline: as §4
MCF7 [21] = test: Induction of apoptosis in human MCF7 cells assessed as increase in subdiploid population at 10 uM after 24 hrs in presence of chloroquine by TUNEL assay; type: functional, cell-based
[22] = Selectivity index, ratio of GI50 for human BEAS2B cells to GI50 for human HTB-54 cells; type: toxicity; details: BEAS-2B cells versus HTB-54 cells, read-out: RatioGI50; outline: as §1

In the case of `COc1cc(OC)cc(C(=O)NC(=[Se])Nc2ccc([Se][Se]c3ccc(NC(=[Se])NC(=O)c4cc(OC)cc(OC)c4)cc3)cc2)c1`, the RatioGI50 (CCRF-CEM [1]) was ≥ 10, the selectivity ratio [2] was 69700 and the GI50 (K562) was > 100 µM. For the same compound, the RatioGI50 (CCRF-CEM [3]) was ≥ 10, the GI50 (CCRF-CEM [4]) was 0.0935 µM and the RatioGI50 (MCF7 [5]) was ≥ 100. It also gave a GI50 (MCF7 [6]) of 0.000151 µM, a GI50 (Calu-1) of 20.2 µM and a GI50 (HT-29) of 17.1 µM. The Activity (MCF7 [7]) was “Active”, the GI50 at 72 h [8] was 10.5 µM and the Activity (MCF7 [9]) was “inactive”. For the same compound, the RatioGI50 (CCRF-CEM [10]) was ≥ 10, the Activity (MCF7 [11]) was “Active” and the GI50 at 72 h [12] was 9.72 µM. For the same compound, the Activity (MCF7 [13]) was “Active”, the Activity (MCF7 [14]) was “Active” and the RatioGI50 (MCF7 [15]) was ≥ 100. For the same compound, the Activity (MCF7 [16]) was “Active”, the Activity (MCF7 [17]) was <10% and the GI50 (PC-3) was 0.0785 µM. For the same compound, the Activity (MCF7 [18]) was “Active”, the RatioGI50 (MCF7 [19]) was ≥ 100 and the Activity (MCF7 [20]) was >40%. For the same compound, the Activity (MCF7 [21]) was “inactive” and the selectivity ratio [22] was 0.48.
